Converted amounts (≈) assume the structure as drawn.
Legend:
[1] = tested on: Serum; assay: Stability of the compound in 80% human blood serum assessed as hydrolysis to 2-bromo-6-(1H-imidazol-1-yl)-7H-indeno[2,1-c]quinolin-7-one oxime at 1 mg after 24 hrs at 37 degC by LC-MS analysis; format: ADME, cell-free; parameters: scale not given: the % may be the effect or the level left
Method in brief: (§1)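 Enzymatic hydrolysis: 1 mg prodrug dissolved in 1 mL ethanol, then 200 µL preheated human blood serum diluted to 80% with 0.16 M phosphate buffer (pH 7.4) was added. Samples were kept at 37 °C (24 h) and centrifuged 10 min at 10,000 rpm. Remaining prodrug in the supernatant was monitored by TLC and LC-MS. t1/2 is the time to 50% hydrolysis.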

[2] = tested on: Mycobacterium tuberculosis; assay: Antimicrobial activity against Mycobacterium tuberculosis H37Rv ATCC 27294 after 16 to 24 hrs by microplate alamar blue assay; format: functional
Method in brief: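 M. tuberculosis H37Rv inoculum 2×10^5 cfu/mL (100 µL) added to twofold dilutions in Middlebrook 7H12 medium; final test range 128 µM to 0.5 µM from 12.8 mM DMSO stocks. Incubated 37 °C; day 7 Tween 80 plus Alamar Blue added, further 16-24 h at 37 °C. Fluorescence ex 530/em 590 nm; MIC = lowest concentration giving >90% fluorescence reduction versus replicate bacteria-only controls. Rifampin, isoniazid controls.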

[3] = Cytotoxicity against human U937 cells assessed as cell viability at 1.25 ug/ml after 72 hrs by MTT assay; format: cell-based, U-937; conditions: read-out: Activity
Method in brief: (§2)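 U937 human monocytic cells plated at 1 × 10^5 cells/mL and allowed to adhere for 1 h at 37 °C in 5% CO2. Non-adherent cells were washed off with RPMI 1640. Adherent cells were exposed to compound in triplicate, with medium alone as the live control and 3% Tween 20 as the dead control. MTT (5 mg/mL in PBS) was then added for 3 h at 37 °C. Formazan was dissolved in 0.4 M HCl/isopropanol and absorbance read at 600 nm. Results are expressed as % cell viability.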

[4] = Half life in 10% aqueous ammonia buffer at pH 8 assessed as hydrolysis to 2-bromo-6-(1H-imidazol-1-yl)-7H-indeno[2,1-c]quinolin-7-one oxime at 37 degC by LC-MS analysis; format: physicochemical
Method in brief: (§3)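 Chemical hydrolysis: 1 mg prodrug dissolved in 1 mL of 10% aqueous ammonia in methanol (pH 8) and held in a thermostatted water bath at 37 °C, up to 24 h. Conversion to the parent oxime was followed by TLC and LC-MS. t1/2 is the time to 50% hydrolysis.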

[5] = Cytotoxicity against human U937 cells assessed as cell viability at 20 ug/ml after 72 hrs by MTT assay; format: cell-based, U-937; conditions: read-out: Activity; method in brief: as §2
[6] = Cytotoxicity against human U937 cells assessed as cell viability at 5 ug/ml after 72 hrs by MTT assay; format: cell-based, U-937; conditions: read-out: Activity; method in brief: as §2
[7] = Selectivity index, ratio CC50 for human U937 cells to MIC for Mycobacterium tuberculosis H37Rv ATCC 27294; format: functional, U-937
[8] = Half life in human blood serum by LC-MS analysis; format: ADME, cell-free, Plasma; method in brief: as §1
[9] = Cytotoxicity against human U937 cells assessed as cell viability at 10 ug/ml after 72 hrs by MTT assay; format: cell-based, U-937; conditions: read-out: Activity; method in brief: as §2
[10] = Octanol-water partition coefficient, log P of the compound at pH 7.4 at room temperature by UV spectrophotometric analysis; format: physicochemical
Method in brief: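 Shake-flask method at room temperature: 1-octanol and phosphate buffer (pH 7.4) were pre-saturated by shaking for 24 h. Compound at 10^-4 M in equal volumes of both phases was shaken vigorously for 1 h, left to stand 15 min, then centrifuged 10 min at 10,000 rpm. UV absorbance of each phase was read at 280 nm against blanks, and P was taken as the octanol/water absorbance ratio.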

[11] = Stability of the compound in 10% aqueous ammonia buffer at pH 8 assessed as hydrolysis to 2-bromo-6-(1H-imidazol-1-yl)-7H-indeno[2,1-c]quinolin-7-one oxime at 1 mg at 37 degC by LC-MS analysis; format: physicochemical; parameters: scale not given: the % may be the effect or the level left; method in brief: as §3

| SMILES | Activity [1] | MIC [2] | viability at 72 h, 1.25 ug/ml [3] | half-life [4] | viability at 72 h, 20 ug/ml [5] | viability at 72 h, 5 ug/ml [6] | Selectivity Index [7] | half-life [8] | viability at 72 h, 10 ug/ml [9] | logD [10] | Activity [11] |
| --- | --- | --- | --- | --- | --- | --- | --- | --- | --- | --- | --- |
| CCCCCCC(=O)O/N=C1\c2ccccc2-c2c1c(-n1ccnc1)nc1ccc(Br)cc21 | 85% | 0.36 µg/mL (≈ 0.715 µM) | 85% | 48 h | 60% | 80% | >111 | 192 h | 67% | 1.5 | 95% |
| CC(C)(C)OC(=O)NC(Cc1cccc(F)c1)C(=O)O/N=C1\c2ccccc2-c2c1c(N1CCN(c3ccccn3)CC1)nc1ccc(Br)cc21 (stereo not given) | 95% | 2.98 µg/mL (≈ 3.96 µM) | 92% | 72 h | 84% | 90% | >13 | 144 h | 79% | 1.1 | 95% |
| CCCCCC(=O)O/N=C1\c2ccccc2-c2c1c(-n1ccnc1)nc1ccc(Br)cc21 | 85% | 1.5 µg/mL (≈ 3.07 µM) | 81% | 144 h |  |  |  | 240 h | 100% | 2.1 | 90% |
| C[C@H](NC(=O)OC(C)(C)C)C(=O)O/N=C1\c2ccccc2-c2c1c(N1CCN(c3ccccn3)CC1)nc1ccc(Br)cc21 | 66% | 6 µg/mL (≈ 9.12 µM) | 100% | 48 h |  |  |  | 480 h | 100% | 1.7 | 95% |
| CC(C)(C)OC(=O)NC(Cc1ccccc1)C(=O)O/N=C1\c2ccccc2-c2c1c(N1CCN(c3ccccn3)CC1)nc1ccc(Br)cc21 (stereo not given) | 70% | 3.47 µg/mL (≈ 4.73 µM) | 87% | 72 h | 73% | 87% | >12 | 432 h | 71% | 1.2 | 98% |
| O=C(CCCCBr)O/N=C1\c2ccccc2-c2c1c(N1CCN(c3ccccn3)CC1)nc1ccc(Br)cc21 | 10% | 2.03 µg/mL (≈ 3.13 µM) | 99% | 96 h | 80% | 94% | >20 |  | 79% | 1.5 | 95% |
| CCCCCCCCC(=O)OC1(C)c2ccccc2-c2c1c(-n1ccnc1)nc1ccc(Br)cc21 (stereo not given) | Not Active | 1.56 µg/mL (≈ 2.93 µM) | 86% | 288 h | 50% | 75% | 11.4 |  | 71% | 1.6 | 90% |
| CC(C)(C)OC(=O)N[C@H](C(=O)O/N=C1\c2ccccc2-c2c1c(N1CCN(c3ccccn3)CC1)nc1ccc(Br)cc21)C(C)(C)C | 11% | 1.52 µg/mL (≈ 2.17 µM) | 92% | 48 h | 82% | 86% | >26 |  | 87% | 1.5 | 95% |
| CCCCC(=O)O/N=C1\c2ccccc2-c2c1c(-n1ccnc1)nc1ccc(Br)cc21 | 90% | 0.28 µg/mL (≈ 0.589 µM) | 85% | 72 h | 51% | 82% | 60 | 144 h | 75% | 1.6 | 90% |
